Results collected from several papers.
Target: STE20-like serine/threonine-protein kinase (SLK, Homo sapiens, UniProt Q9H2G2)

Structure (SMILES)	read-out	mode	technique	concentration	measurement	value
CN1CCN(C(=O)c2ccc(NC(=O)Nc3ccc(N(C)c4ccnc(Nc5ccc(CS(C)(=O)=O)cc5)n4)cc3)cc2)CC1	binding	–	competition with immobilised ligand	1 µM	remaining binding	8.9%
CC#CC(=O)N1CCC[C@H]1c1nc(-c2ccc(C(=O)Nc3ccccn3)cc2)c2c(N)nccn12	enzyme activity	inhibitor	–	1 µM	inhibition	0%
C#Cc1cc(-c2cc(Nc3nc(N[C@@H](C)c4ccc(F)cn4)ncc3Cl)n[nH]2)ccc1C=O	enzyme activity	inhibitor	–	0.2 µM	inhibition	54.5%
CCCCC(=O)Nc1ccc(-c2ccc3ncn(CCC)c(=O)c3c2)cn1	binding	–	competition with immobilised ligand	0.5 µM	remaining binding	100%
C[C@]1(O)CCCN(c2nc(Nc3ccc(S(=O)(=O)N[C@H]4CC[C@H](CN5CCN(c6ccc(C7CCC(=O)NC7=O)cc6F)CC5)CC4)cc3Cl)ncc2C(F)(F)F)C1 (some centres unmarked)	binding	–	competition with immobilised ligand	1 µM	remaining binding	100%
C[C@H]1CC[C@H](n2c3cnccc3c3cnc(Nc4ccc5c(n4)CCN(C(=O)CO)C5)nc32)CC1	binding	–	competition with immobilised ligand	1 µM	remaining binding	78%
C=CC(=O)N1CCC([C@@H]2CCNc3c(C(N)=O)c(-c4ccc(Oc5ccccc5)cc4)nn32)CC1	enzyme activity	inhibitor	–	1 µM	inhibition	0%
CNS(=O)(=O)c1ccc(Nc2ncc(C(F)(F)F)c(N3CCC[C@](C)(O)C3)n2)c(C)c1	binding	–	competition with immobilised ligand	1 µM	remaining binding	96%
